Source: ChEMBL document CHEMBL4825680, “Structure-based discovery of potent and selective small-molecule inhibitors targeting signal transducer and activator of transcription 3 (STAT3)” (Eur J Med Chem, 2021)
Activity calls are given as the source filed them. The rule behind the calls is not given here.

Columns and labels:
[1] = Induction of apoptosis in human MDA231-LM2-4175 cells assessed as viable cells at 3 uM after 48 hrs by Annexin-V-FITC/propidium iodide staining based flow cytometric analysis (reference value: 94.4%); assay type: functional; conditions: read-out: Activity
MDA231-LM2-4175 [2] = test: Antitumor activity against human MDA231-LM2-4175 cells xenografted in mouse assessed as reduction in Ki67 expression at 5 to 15 mg/kg, iv administered once daily for 20 days by immunohistochemical analysis; assay type: functional, organism-based; conditions: dose 5-15 mg/kg, time 20.0 day
MDA-MB-468 [3] = test: Induction of apoptosis in human MDA-MB-468 cells assessed as early apoptotic cells at 3 uM after 48 hrs by Annexin-V-FITC/propidium iodide staining based flow cytometric analysis (reference value: 2.66%); assay type: functional
MDA-MB-231 [4] = test: Induction of apoptosis in human MDA-MB-231 cells assessed as late apoptotic cells at 3 uM after 48 hrs by Annexin-V-FITC/propidium iodide staining based flow cytometric analysis (Rvb =3.05%); assay type: functional
[5] = AUC(0 to infinity) in Sprague-Dawley rat at 10 mg/kg, po measured up to 24 hrs by LC-MS/MS analysis; assay type: ADME, organism-based; set-up: route oral, dose 10 mg/kg, time <=24; conditions: in vivo
In short: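 Male SD rats given a single oral dose of 10 mg/kg in DMSO/0.5% HPMC (5/95, v/v). Blood was drawn at 0.25, 0.5, 1, 2, 4, 8 and 24 h, and plasma was analysed by LC-MS/MS on a BEH phenyl column with a formic acid water/acetonitrile mobile phase.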

[6] = target: T1, Signal transducer and activator of transcription 3 (Homo sapiens, UniProt P40763); test: Inhibition of STAT3 in human MDA-MB-468 cells assessed as downregulation of Mcl-1 expression at 0.3 to 3 uM after 24 hrs by western blot analysis; assay type: cell-based; conditions: dose 0.3-3 µM
T1 sequence (P40763 whole entry): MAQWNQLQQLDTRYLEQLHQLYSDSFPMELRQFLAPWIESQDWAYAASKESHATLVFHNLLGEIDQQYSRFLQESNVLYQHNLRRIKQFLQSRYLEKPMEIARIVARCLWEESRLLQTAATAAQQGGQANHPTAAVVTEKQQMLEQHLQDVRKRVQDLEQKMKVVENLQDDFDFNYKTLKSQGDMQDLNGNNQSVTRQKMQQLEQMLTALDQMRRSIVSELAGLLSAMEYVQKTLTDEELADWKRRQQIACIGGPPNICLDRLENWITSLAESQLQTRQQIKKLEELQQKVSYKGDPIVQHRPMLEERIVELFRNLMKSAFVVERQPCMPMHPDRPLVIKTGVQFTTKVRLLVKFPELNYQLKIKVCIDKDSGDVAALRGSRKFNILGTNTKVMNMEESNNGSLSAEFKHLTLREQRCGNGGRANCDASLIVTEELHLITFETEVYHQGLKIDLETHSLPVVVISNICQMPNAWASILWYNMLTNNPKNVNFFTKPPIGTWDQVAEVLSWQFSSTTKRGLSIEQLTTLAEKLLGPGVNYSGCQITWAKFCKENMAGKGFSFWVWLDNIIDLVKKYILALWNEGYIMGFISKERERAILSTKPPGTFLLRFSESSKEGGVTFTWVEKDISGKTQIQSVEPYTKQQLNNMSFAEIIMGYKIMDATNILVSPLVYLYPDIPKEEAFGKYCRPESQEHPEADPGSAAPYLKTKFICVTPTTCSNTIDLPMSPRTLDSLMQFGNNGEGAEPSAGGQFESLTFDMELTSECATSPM
In short: (§1)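 TNBC cells given vehicle (0.1% DMSO) or graded compound levels for 24 h, lysed in RIPA with PMSF and phosphatase inhibitors. BCA-quantified lysate (20–50 µg) run on SDS-PAGE, transferred to PVDF, blocked in 5% BSA. Probed overnight at 4 °C for Bcl-xL, Mcl-1 and c-Myc, with β-actin. HRP secondary, ECL detection. Three independent experiments.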

[7] = Toxicity in mouse xenografted with human MDA-MB-231-4175 cells assessed as morphological change in lung at 5 to 15 mg/kg, […] once daily for 20 days by HE staining based assay; assay type: organism-based; conditions: in vivo, iv, 480 h, dose 5-15 mg/kg, time 20 day
In short: (§2)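 Female NOD-SCID mice aged 4–5 weeks, given 2×10^6–3×10^6 MDA-MB-231-4175 cells subcutaneously in the flank. At about 100 mm³ tumour volume, randomised n=6/group: vehicle (PBS with 15% Cremophor EL), 5 or 15 mg/kg intraperitoneally daily. Killed at day 20; heart, liver, spleen, lung and kidney collected for morphological examination.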

HCC70 = test: Effect on total STAT3 level in human HCC70 cells at 0.3 to 3 uM measured after 3 hrs by Western blot analysis; assay type: functional, cell-based; conditions: dose 0.3-3 µM
In short: (§3)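 Breast cancer cells were treated with vehicle (0.1% DMSO) or compound, then lysed in RIPA with PMSF and phosphatase inhibitors. 20–50 μg protein was run on 8 or 12% SDS-PAGE, blotted to PVDF, blocked in 5% BSA, probed with primary antibodies overnight at 4 °C, then HRP secondaries, with ECL detection.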

[8] = Antitumor activity against patient-derived breast cancer cells xenografted in NOD/SCID mouse assessed as tumor growth inhibition at 15 mg/kg, ip administered once daily for 20 days; conditions: Homo sapiens, Breast cancer cell line, 480 h, read-out: TGI
[9] = target: T1, Signal transducer and activator of transcription 3; test: Inhibition of STAT3 in human MDA-MB-231 cells assessed as downregulation of c-Myc expression at 0.3 to 3 uM after 24 hrs by western blot analysis; assay type: cell-based; conditions: dose 0.3-3 µM; in short: as §1
[10] = target: T1, Signal transducer and activator of transcription 3; test: Binding affinity to STAT3 (unknown origin) […]
MDA-MB-468 [11] = test: Induction of apoptosis in human MDA-MB-468 cells assessed as increase in caspase-7 cleavage at 1 uM after 48 hrs by Western blot analysis; assay type: functional, cell-based
In short: (§4)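 Cells were treated with vehicle (0.1% DMSO) or compound, then analysed by western blot of RIPA lysates (20–50 μg protein, SDS-PAGE, PVDF) for PARP and cleaved caspase-7, with β-actin as loading control. Three independent experiments.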

MDA231-LM2-4175 [12] = test: Inhibition of cell migration in human MDA231-LM2-4175 cells incubated for 12 to 96 hrs by wound healing assay; assay type: functional, cell-based; conditions: dose 0.3-3 µM, time 12-96 hrs
In short: (§5)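 Cells grown to 100% confluence, then scratched with a pipette tip. Treated with 0–3 μM until vehicle-treated cells had migrated into the scratch. Images taken by microscope after about 12–96 h. Triplicate experiments.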

MDA-MB-231 [13] = test: Induction of apoptosis in human MDA-MB-231 cells assessed as viable cells at 3 uM after 48 hrs by Annexin-V-FITC/propidium iodide staining based flow cytometric analysis (reference value: 93.4%); assay type: functional; conditions: read-out: Activity
MDA-MB-468 [14] = test: Induction of apoptosis in human MDA-MB-468 cells assessed as early apoptotic cells at 1 uM after 48 hrs by Annexin-V-FITC/propidium iodide staining based flow cytometric analysis (reference value: 2.66%); assay type: functional
MDA-MB-231 [15] = test: Effect on total STAT5 level in human MDA-MB-231 cells at 0.3 to 3 uM after 3 hrs by Western blotting analysis; assay type: functional, cell-based; conditions: dose 0.3-3 µM; in short: as §3
[16] = target: T1, Signal transducer and activator of transcription 3; test: Inhibition of STAT3 phosphorylation at Ser727 residue in human MDA-MB-231-4175 cells at 3 uM after 3 hrs by Western blotting analysis; assay type: cell-based; conditions: MDA231-LM2-4175
[17] = target: T1, Signal transducer and activator of transcription 3; test: Inhibition of STAT3 phosphorylation at Ser727 residue in human HCC70 cells at 3 uM after 3 hrs by Western blotting analysis; assay type: cell-based
MDA-MB-231 [18] = test: Induction of apoptosis in human MDA-MB-231 cells assessed as increase in PARP cleavage at 3 uM after 48 hrs by Western blot analysis; assay type: functional, cell-based; in short: as §4
[19] = Toxicity in mouse xenografted with human MDA-MB-231-4175 cells assessed as morphological change in kidney at 5 to 15 mg/kg, […] once daily for 20 days by HE staining based assay; assay type: organism-based; conditions: in vivo, iv, 480 h, dose 5-15 mg/kg, time 20 day; in short: as §2
MDA-MB-468 [20] = test: Inhibition of cell migration in human MDA-MB-468 cells incubated for 12 to 96 hrs by wound healing assay; assay type: functional, cell-based; conditions: dose 0.3-3 µM, time 12-96 hrs; in short: as §5
MDA-MB-468 [21] = test: Inhibition of cell invasion in human MDA-MB-468 cells incubated for 12 hrs by crystal violet staining based transwell assay; assay type: functional; conditions: dose 1-3 µM
In short: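 Cells seeded at 1.5×10^4–3×10^4 per well in the upper chamber of 8.0 µm pore Transwell inserts and treated with graded compound for 12 h. Non-invading cells removed with cotton. Invaded cells fixed in 4% paraformaldehyde, stained with crystal violet, photographed and counted. Triplicate.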

[22] = target: T1, Signal transducer and activator of transcription 3; test: Inhibition of STAT3 in human HCC70 cells assessed as downregulation of Bcl-xL expression at 0.3 to 3 uM after 24 hrs by western blot analysis; assay type: cell-based; conditions: dose 0.3-3 µM; in short: as §1

With O=C(Cc1c(-c2ccccc2)nc2ccccn12)Nc1ccc2c(c1)S(=O)(=O)C=C2 the viability at 3 µM [1] was 83.4%, the Activity (MDA231-LM2-4175 [2]) was “inactive” and the Activity (MDA-MB-468 [3]) was 32.3%. For the same compound, the Activity (MDA-MB-231 [4]) was 11.5%, the AUC(0-inf) [5] was 56.1 ng·h/mL and the inhibition [6] was “Active”. The Activity [7] was “Non-Toxic”, the Activity (HCC70) was “inactive” and the inhibition in vivo at 15 mg/kg [8] was 68.9%. The inhibition [9] was “Active”, the Kd [10] was 432 nM and the Activity (MDA-MB-468 [11]) was “Active”. The inhibition (MDA231-LM2-4175 [12]) was “Dose-Dependent Effect”, the viability at 3 µM (MDA-MB-231 [13]) was 73.9% and the Activity (MDA-MB-468 [14]) was 24%. The Activity (MDA-MB-231 [15]) was “inactive”, the inhibition [16] was “Active” and the inhibition [17] was “inactive”. The Activity (MDA-MB-231 [18]) was “Active”, the Activity [19] was “Non-Toxic” and the inhibition (MDA-MB-468 [20]) was “Dose-Dependent Effect”. For the same compound, the inhibition (MDA-MB-468 [21]) was “Dose-Dependent Effect” and the inhibition [22] was “Active”.
